This passage reports Activity and activity results from ChEMBL document CHEMBL4043093, “2-Oxo-3, 4-dihydropyrimido[4, 5-d]pyrimidinyl derivatives as new irreversible pan fibroblast growth factor receptor (FGFR) inhibitors” (Eur J Med Chem, 2017).

Data set [1] concerns the target Testis-specific serine/threonine-protein kinase 3 (Homo sapiens) (UniProt Q96PN8). Briefly: Inhibition of wild-type human full length TSSK3 (M1 to T268 residues) expressed in HEK293 cells assessed as residual activity at 1000 nM after 30 mins by Kinomescan method relative to control. The data set is classed as cell-based.
Data set [2] deals with Serine/threonine-protein kinase NLK (Homo sapiens) (UniProt Q9UBE8). The data set is described as follows: Inhibition of wild-type human full length NLK (M13 to E527 residues) expressed in Escherichia coli BL21 assessed as residual activity at 1000 nM after 30 mins by Kinomescan method relative to control. The essentials: (§1)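 Single-concentration screen at 1 µM across a 456-kinase KINOMEscan panel. The read-out is Percent Control for each kinase.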
Sequence of Serine/threonine-protein kinase NLK (Homo sapiens) (Q9UBE8 whole entry, the tested form may be a part): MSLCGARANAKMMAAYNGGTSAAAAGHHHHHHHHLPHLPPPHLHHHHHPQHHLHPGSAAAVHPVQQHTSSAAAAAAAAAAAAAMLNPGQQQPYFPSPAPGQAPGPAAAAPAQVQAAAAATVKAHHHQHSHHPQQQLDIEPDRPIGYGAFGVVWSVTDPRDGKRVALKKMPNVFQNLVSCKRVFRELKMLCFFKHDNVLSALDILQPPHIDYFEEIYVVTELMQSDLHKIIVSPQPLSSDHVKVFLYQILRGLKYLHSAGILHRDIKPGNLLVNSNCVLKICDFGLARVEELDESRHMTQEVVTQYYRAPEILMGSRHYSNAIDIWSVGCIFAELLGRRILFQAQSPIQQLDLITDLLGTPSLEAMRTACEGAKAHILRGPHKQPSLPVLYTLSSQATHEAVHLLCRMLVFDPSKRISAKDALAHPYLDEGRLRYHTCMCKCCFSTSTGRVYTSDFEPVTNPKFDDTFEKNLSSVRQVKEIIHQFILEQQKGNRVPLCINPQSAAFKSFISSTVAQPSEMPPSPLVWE

Data set [3] has as its target PDGFRA (platelet-derived growth factor receptor alpha) (Homo sapiens, UniProt P16234). Briefly: Inhibition of wild-type human partial length PDGFRA (V575 to D1002 residues) expressed in HEK293 cells assessed as residual activity at 1000 nM after 30 mins by Kinomescan method relative to control. The data set is classed as cell-based. The note with it: read-out: Activity.

Data set [4] concerns the target RAC-beta serine/threonine-protein kinase (Homo sapiens) (UniProt P31751). Briefly: Inhibition of wild-type human partial length AKT2 expressed in Escherichia coli BL21 assessed as residual activity at 1000 nM after 30 mins by Kinomescan method relative to control.
Data set [5] concerns the target Mitotic checkpoint serine/threonine-protein kinase BUB1 (Homo sapiens) (UniProt O43683). Briefly: Inhibition of wild-type human partial length BUB1 (Q724 to K1085 residues) expressed in HEK293 cells assessed as residual activity at 1000 nM after 30 mins by Kinomescan method relative to control. Format: cell-based.
The target in data set [6] is Serine/threonine-protein kinase PLK3 (Homo sapiens) (UniProt Q9H4B4). The data set is described as follows: Inhibition of wild-type human partial length PLK3 (A42 to L334 residues) expressed in HEK293 cells assessed as residual activity at 1000 nM after 30 mins by Kinomescan method relative to control. Format: cell-based.
Sequence of Serine/threonine-protein kinase PLK3 (Homo sapiens) (Q9H4B4 whole entry, looked up, the tested form may be a part): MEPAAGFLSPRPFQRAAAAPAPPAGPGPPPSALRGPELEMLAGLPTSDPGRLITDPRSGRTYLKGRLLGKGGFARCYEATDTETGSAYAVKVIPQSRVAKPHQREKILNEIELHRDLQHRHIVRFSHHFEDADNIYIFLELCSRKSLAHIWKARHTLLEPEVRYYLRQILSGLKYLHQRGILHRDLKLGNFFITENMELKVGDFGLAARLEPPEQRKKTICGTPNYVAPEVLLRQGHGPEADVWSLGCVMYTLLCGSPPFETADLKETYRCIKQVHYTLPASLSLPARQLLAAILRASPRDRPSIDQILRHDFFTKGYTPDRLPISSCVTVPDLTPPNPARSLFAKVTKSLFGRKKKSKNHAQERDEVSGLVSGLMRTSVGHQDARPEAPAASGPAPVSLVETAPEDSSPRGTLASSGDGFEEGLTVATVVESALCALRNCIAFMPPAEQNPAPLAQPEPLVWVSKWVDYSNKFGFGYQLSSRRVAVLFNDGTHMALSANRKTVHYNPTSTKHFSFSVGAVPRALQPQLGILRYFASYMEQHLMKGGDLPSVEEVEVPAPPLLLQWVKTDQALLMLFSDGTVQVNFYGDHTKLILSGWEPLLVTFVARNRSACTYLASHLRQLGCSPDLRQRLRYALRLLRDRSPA
Data set [7] addresses Tyrosine-protein kinase Fes/Fps (Homo sapiens) (UniProt P07332). Briefly: Inhibition of wild-type human partial length FES (I527 to R822 residues) expressed in Escherichia coli BL21 assessed as residual activity at 1000 nM after 30 mins by Kinomescan method relative to control.
For data set [8], the system named is eIF-2-alpha kinase GCN2 (Homo sapiens), Q9P2K8 [S808G]. Briefly: Inhibition of wild-type human partial length GCN2 kinase domain 2 (R585 to T1018 residues) S808G mutant expressed in Escherichia coli BL21 assessed as residual activity at 1000 nM after 30 mins by Kinomescan method relative to control.
The target in data set [9] is Phosphorylase b kinase gamma catalytic chain, liver/testis isoform (Homo sapiens) (UniProt P15735). Briefly: Inhibition of wild-type human partial length PHKG2 (M1 to W300 residues) expressed in Escherichia coli BL21 assessed as residual activity at 1000 nM after 30 mins by Kinomescan method relative to control.
Data set [10] concerns the target Serine/threonine-protein kinase 32B (Homo sapiens) (UniProt Q9NY57). The data set is described as follows: Inhibition of wild-type human full length YANK2 (M1 to S414 residues) expressed in Escherichia coli BL21 assessed as residual activity at 1000 nM after 30 mins by Kinomescan method relative to control.
Data set [11] concerns the target RAC-alpha serine/threonine-protein kinase (Homo sapiens) (UniProt P31749). The data set is described as follows: Inhibition of wild-type human partial length AKT1 expressed in Escherichia coli BL21 assessed as residual activity at 1000 nM after 30 mins by Kinomescan method relative to control.
Data set [12] concerns the target Serine/threonine-protein kinase 35 (Homo sapiens) (UniProt Q8TDR2). Briefly: Inhibition of wild-type human partial length STK35 (G182 to A534 residues) expressed in Escherichia coli BL21 assessed as residual activity at 1000 nM after 30 mins by Kinomescan method relative to control.
Data set [13] concerns the target Serine/threonine-protein kinase 33 (Homo sapiens) (UniProt Q9BYT3). Briefly: Inhibition of wild-type human full length STK33 (M1 to L514 residues) expressed in Escherichia coli BL21 assessed as residual activity at 1000 nM after 30 mins by Kinomescan method relative to control.
Data set [14] deals with Serine/threonine-protein kinase TAO3 (Homo sapiens) (UniProt Q9H2K8). Briefly: Inhibition of wild-type human partial length TAOK3 (M1 to T316 residues) expressed in HEK293 cells assessed as residual activity at 1000 nM after 30 mins by Kinomescan method relative to control. Format: cell-based.
For data set [15], the target named is STE20/SPS1-related proline-alanine-rich protein kinase (Homo sapiens) (UniProt Q9UEW8). The data set is described as follows: Inhibition of wild-type human partial length STK39 (P43 to I357 residues) expressed in HEK293 cells assessed as residual activity at 1000 nM after 30 mins by Kinomescan method relative to control. Format: cell-based.
In data set [16] the target is Discoidin domain-containing receptor 2 (Homo sapiens) (UniProt Q16832). The data set is described as follows: Inhibition of wild-type human partial length DDR2 (V555 to E855 residues) expressed in HEK293 cells assessed as residual activity at 1000 nM after 30 mins by Kinomescan method relative to control. The data set is classed as cell-based.
The target of data set [17] is Serine/threonine-protein kinase PAK 1 (Homo sapiens) (UniProt Q13153). The data set is described as follows: Inhibition of wild-type human partial length PAK1 (S149 to H545 residues) expressed in Escherichia coli BL21 assessed as residual activity at 1000 nM after 30 mins by Kinomescan method relative to control.
Sequence of Serine/threonine-protein kinase PAK 1 (Homo sapiens) (Q13153 whole entry, the tested form may be a part): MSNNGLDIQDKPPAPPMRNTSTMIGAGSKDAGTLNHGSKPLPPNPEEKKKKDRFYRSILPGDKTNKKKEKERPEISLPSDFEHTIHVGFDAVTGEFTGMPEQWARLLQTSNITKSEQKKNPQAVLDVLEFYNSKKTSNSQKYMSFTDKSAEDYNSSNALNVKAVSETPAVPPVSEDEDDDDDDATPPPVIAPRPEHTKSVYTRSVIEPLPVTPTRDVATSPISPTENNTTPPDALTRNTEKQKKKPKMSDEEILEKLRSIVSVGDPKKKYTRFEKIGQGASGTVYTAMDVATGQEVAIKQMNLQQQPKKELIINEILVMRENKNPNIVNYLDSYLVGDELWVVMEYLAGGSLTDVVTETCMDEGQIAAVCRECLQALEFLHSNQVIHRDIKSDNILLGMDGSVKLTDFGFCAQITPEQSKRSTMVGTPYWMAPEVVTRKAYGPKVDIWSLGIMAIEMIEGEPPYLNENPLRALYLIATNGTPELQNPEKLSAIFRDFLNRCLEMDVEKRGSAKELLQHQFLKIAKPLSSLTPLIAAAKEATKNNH
Data set [18] addresses Serine/threonine-protein kinase Nek5 (Homo sapiens) (UniProt Q6P3R8). Briefly: Inhibition of wild-type human partial length NEK5 (M1 to M279 residues) expressed in Escherichia coli BL21 assessed as residual activity at 1000 nM after 30 mins by Kinomescan method relative to control.
The target in data set [19] is Megakaryocyte-associated tyrosine-protein kinase (Homo sapiens) (UniProt P42679). The data set is described as follows: Inhibition of wild-type human full length CTK (M43 to P508 residues) expressed in HEK293 cells assessed as residual activity at 1000 nM after 30 mins by Kinomescan method relative to control. The data set is classed as cell-based. The gist of the method:
as §1

For data set [20], the target named is Dual specificity protein kinase CLK4 (Homo sapiens) (UniProt Q9HAZ1). Briefly: Inhibition of wild-type human partial length CLK4 (R135 to K481 residues) expressed in Escherichia coli BL21 assessed as residual activity at 1000 nM after 30 mins by Kinomescan method relative to control.
Data set [21] deals with Serine/threonine-protein kinase pim-3 (Homo sapiens) (UniProt Q86V86). The data set is described as follows: Inhibition of wild-type human partial length PIM3 (G16 to A317 residues) expressed in Escherichia coli BL21 assessed as residual activity at 1000 nM after 30 mins by Kinomescan method relative to control.
The target in data set [22] is Beta-adrenergic receptor kinase 1 (Homo sapiens) (UniProt P25098). Briefly: Inhibition of wild-type human full length GRK2 (M1 to L689 residues) expressed in HEK293 cells assessed as residual activity at 1000 nM after 30 mins by Kinomescan method relative to control. The data set is classed as cell-based. The essentials:
as §1

In data set [23] the target is Serine/threonine-protein kinase MRCK beta (Homo sapiens) (UniProt Q9Y5S2). The data set is described as follows: Inhibition of wild-type human partial length MRCKB (L56 to S417 residues) expressed in Escherichia coli BL21 assessed as residual activity at 1000 nM after 30 mins by Kinomescan method relative to control.

Sequence of RAC-alpha serine/threonine-protein kinase (Homo sapiens) (P31749 whole entry, the tested form may be a part): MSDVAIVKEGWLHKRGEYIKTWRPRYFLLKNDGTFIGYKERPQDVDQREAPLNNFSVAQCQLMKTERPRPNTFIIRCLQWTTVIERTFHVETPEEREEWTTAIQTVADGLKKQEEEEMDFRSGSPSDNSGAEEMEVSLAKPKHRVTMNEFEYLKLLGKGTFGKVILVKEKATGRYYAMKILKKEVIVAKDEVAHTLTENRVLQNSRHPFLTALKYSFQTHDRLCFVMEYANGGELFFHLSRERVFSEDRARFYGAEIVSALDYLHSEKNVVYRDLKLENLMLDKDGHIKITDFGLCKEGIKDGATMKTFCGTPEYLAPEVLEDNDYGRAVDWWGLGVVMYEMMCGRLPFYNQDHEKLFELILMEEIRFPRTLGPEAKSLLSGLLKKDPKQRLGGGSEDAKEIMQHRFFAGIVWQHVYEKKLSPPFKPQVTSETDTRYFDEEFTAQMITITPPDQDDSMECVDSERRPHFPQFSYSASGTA
Sequence of Testis-specific serine/threonine-protein kinase 3 (Homo sapiens) (Q96PN8 whole entry, the tested form may be a part): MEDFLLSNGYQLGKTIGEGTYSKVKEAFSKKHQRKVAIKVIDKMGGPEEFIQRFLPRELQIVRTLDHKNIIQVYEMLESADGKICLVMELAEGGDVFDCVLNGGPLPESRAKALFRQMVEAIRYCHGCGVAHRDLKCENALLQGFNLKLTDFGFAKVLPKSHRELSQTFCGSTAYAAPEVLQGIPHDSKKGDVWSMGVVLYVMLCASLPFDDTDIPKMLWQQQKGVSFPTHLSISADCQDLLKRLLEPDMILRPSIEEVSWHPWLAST
Sequence of Serine/threonine-protein kinase Nek5 (Homo sapiens) (Q6P3R8 whole entry, the tested form may be a part): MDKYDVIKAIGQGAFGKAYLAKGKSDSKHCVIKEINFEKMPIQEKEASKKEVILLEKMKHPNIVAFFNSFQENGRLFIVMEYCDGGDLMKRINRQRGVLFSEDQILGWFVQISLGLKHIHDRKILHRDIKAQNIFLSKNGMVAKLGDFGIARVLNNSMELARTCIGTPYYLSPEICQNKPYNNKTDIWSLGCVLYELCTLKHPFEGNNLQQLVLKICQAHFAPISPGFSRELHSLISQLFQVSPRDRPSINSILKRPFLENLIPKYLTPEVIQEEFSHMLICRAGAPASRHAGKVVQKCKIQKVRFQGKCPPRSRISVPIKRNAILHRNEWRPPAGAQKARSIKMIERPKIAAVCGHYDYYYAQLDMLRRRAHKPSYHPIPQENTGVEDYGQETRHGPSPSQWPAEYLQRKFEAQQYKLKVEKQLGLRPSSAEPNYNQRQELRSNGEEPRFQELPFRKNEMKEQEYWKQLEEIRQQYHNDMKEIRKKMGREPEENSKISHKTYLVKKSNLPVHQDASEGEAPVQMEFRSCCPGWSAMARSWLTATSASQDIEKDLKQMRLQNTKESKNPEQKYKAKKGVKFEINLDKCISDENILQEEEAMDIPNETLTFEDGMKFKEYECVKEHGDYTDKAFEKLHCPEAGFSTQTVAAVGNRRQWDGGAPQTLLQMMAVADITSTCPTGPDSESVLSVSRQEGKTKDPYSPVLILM
Sequence of Megakaryocyte-associated tyrosine-protein kinase (Homo sapiens) (P42679 whole entry, the tested form may be a part): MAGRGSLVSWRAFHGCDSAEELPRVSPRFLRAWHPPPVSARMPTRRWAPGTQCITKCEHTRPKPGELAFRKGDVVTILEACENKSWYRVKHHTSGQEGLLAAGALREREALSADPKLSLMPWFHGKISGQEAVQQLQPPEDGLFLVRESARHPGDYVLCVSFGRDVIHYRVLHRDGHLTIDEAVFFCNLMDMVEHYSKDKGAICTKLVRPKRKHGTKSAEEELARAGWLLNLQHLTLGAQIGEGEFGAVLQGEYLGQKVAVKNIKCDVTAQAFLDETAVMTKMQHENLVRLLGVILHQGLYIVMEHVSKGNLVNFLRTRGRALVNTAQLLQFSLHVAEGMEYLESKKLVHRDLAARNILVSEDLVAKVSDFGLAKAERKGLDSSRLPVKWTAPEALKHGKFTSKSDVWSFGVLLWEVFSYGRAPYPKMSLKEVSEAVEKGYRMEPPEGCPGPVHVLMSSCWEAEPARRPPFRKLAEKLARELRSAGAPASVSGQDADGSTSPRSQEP
Sequence of Beta-adrenergic receptor kinase 1 (Homo sapiens) (P25098 whole entry, the tested form may be a part): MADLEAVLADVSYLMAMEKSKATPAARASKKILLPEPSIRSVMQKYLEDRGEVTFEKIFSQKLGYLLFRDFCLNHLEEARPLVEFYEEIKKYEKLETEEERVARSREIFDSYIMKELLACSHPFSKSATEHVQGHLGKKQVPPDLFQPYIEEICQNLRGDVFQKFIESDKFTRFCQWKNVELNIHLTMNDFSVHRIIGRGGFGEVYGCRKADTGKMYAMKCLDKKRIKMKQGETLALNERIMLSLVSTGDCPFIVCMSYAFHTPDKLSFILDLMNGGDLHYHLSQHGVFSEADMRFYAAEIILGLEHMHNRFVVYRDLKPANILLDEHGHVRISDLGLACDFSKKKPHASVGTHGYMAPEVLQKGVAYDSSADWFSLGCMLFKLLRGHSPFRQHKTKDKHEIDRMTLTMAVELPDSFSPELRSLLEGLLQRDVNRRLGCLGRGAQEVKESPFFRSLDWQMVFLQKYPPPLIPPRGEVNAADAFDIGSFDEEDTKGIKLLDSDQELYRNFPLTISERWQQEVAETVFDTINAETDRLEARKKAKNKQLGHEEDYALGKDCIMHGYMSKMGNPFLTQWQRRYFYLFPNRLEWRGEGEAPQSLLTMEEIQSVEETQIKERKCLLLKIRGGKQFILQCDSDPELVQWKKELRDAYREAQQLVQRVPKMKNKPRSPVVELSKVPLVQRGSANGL

Turning to `COc1cc(OC)c(Cl)c(N2Cc3cnc(Nc4ccc(F)cc4)nc3N(C3CCN(C(=O)/C=C/CN(C)C)CC3)C2=O)c1Cl`, the Activity is 100% in data set [1]; 98% in data set [2]; 92% in data set [4]; 100% in data set [5]; 99% in data set [6]; 40% in data set [7]. The Activity in data set [8] was 46%; in data set [9], 98%; in data set [10] it was 83%; in data set [11] it was 88%; in data set [12], 100%; in data set [13] it was 100%. The Activity turned out to be 36% in data set [14]; 100% in data set [15]; 77% in data set [16]; 100% in data set [17]; 14% in data set [18]; 100% in data set [19]. For the same compound, the Activity in data set [20] is 93%; in data set [21], 100%; in data set [22], 87%; in data set [23], 100%. In addition, the activity at 0.5 h, 1 µM in [3] was 62%.
